Measured values reported in ChEMBL document CHEMBL1667749, “Design & synthesis of N'-[substituted] pyridine-4-carbohydrazides as potential anticonvulsant agents” (Eur J Med Chem, 2011).
Calls of active or inactive are those of the source. The calls are words filed in the database; no cut-off is given here.

Assays:
[1] = test system: Mus musculus; experiment: Anticonvulsant activity in albino CF-1 mouse assessed as protection against 6 Hz psychomotor seizure at 100 mg/kg, ip after 4 hrs by minimal clonic seizure test; assay type: functional, organism-based; design: dose 100 mg/kg
In short: (§1)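 Male CF-1 mice (18–25 g), i.p. 100 mg/kg in 0.5% methyl cellulose suspension; 6 Hz corneal stimulation, 32 mA for 3 s, four mice per time point. Protected if no minimal clonic phase with stereotyped automatistic behaviour.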

[2] = test system: Mus musculus; experiment: Anticonvulsant activity in albino CF-1 mouse assessed as protection against 6 Hz psychomotor seizure at 100 mg/kg, ip after 2 hrs by minimal clonic seizure test; assay type: functional; in short: as §1
[3] = test system: Mus musculus; experiment: Anticonvulsant activity in albino CF-1 mouse assessed as protection against 6 Hz psychomotor seizure at 100 mg/kg, ip after 1 hr by minimal clonic seizure test; assay type: functional; in short: as §1
[4] = test system: Mus musculus; experiment: Anticonvulsant activity in albino CF-1 mouse assessed as protection against 6 Hz psychomotor seizure at 100 mg/kg, ip after 0.5 hrs by minimal clonic seizure test; assay type: functional; in short: as §1
[5] = test system: Mus musculus; experiment: Anticonvulsant activity in albino CF-1 mouse assessed as protection against 6 Hz psychomotor seizure at 100 mg/kg, ip after 0.25 hrs by minimal clonic seizure test; assay type: functional; in short: as §1
[6] = test system: Mus musculus; experiment: Anticonvulsant activity in albino CF-1 mouse assessed as protection against maximal electroshock-induced seizures at 300 mg/kg, ip after 0.5 hrs; assay type: functional, organism-based; design: dose 300 mg/kg
In short: (§2)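 Male CF-1 mice (18–25 g), i.p. in 0.5% methyl cellulose at 30, 100 and 300 mg/kg; MES: 60 Hz, 50 mA, 0.2 s through tetracaine-primed corneal electrodes; protection = abolished hind limb tonic extension. Value given as minimum dose active in half or more of mice.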

[7] = test system: Mus musculus; experiment: Anticonvulsant activity in albino CF-1 mouse assessed as protection against maximal electroshock-induced seizures at 300 mg/kg, ip after 2 hrs; assay type: functional, organism-based; design: dose 300 mg/kg; in short: as §2
[8] = test system: Mus musculus; experiment: Anticonvulsant activity in albino CF-1 mouse assessed as protection against maximal electroshock-induced seizures at 300 mg/kg, ip after 4 hrs; assay type: functional, organism-based; design: dose 300 mg/kg; in short: as §2
[9] = test system: Mus musculus; experiment: Anticonvulsant activity in albino CF-1 mouse assessed as protection against subcutaneous metrazol-induced seizures at 300 mg/kg, ip after 0.5 hrs; assay type: functional, organism-based; design: dose 300 mg/kg
In short: (§3)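 Male CF-1 mice, i.p. at 30, 100, 300 mg/kg in 0.5% methyl cellulose; metrazol dose convulsing 97% of animals injected s.c. in midline neck fold, mice isolated and watched 30 min; protected if no 3–5 s clonic spasm episode of limbs, jaws or vibrissae.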

[10] = test system: Mus musculus; experiment: Anticonvulsant activity in albino CF-1 mouse assessed as protection against subcutaneous metrazol-induced seizures at 300 mg/kg, ip after 4 hrs; assay type: functional, organism-based; design: dose 300 mg/kg; in short: as §3
[11] = test system: Mus musculus; experiment: Neurotoxicity in albino CF-1 mouse assessed as motor impairment at 300 mg/kg, ip after 0.5 hrs by rotarod test; assay type: toxicity, organism-based; design: dose 300 mg/kg, route intraperitoneal; conditions: in vivo
In short: (§4)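 Minimal motor impairment in male CF-1 mice by rotorod after i.p. dosing; toxic if animal falls off rotating rod 3 times within 1 min. Screen doses 30, 100, 300 mg/kg; quantitative TD50 (95% confidence interval) determined at time of peak effect.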

[12] = test system: Mus musculus; experiment: Neurotoxicity in albino CF-1 mouse assessed as motor impairment at 300 mg/kg, ip after 4 hrs by rotarod test; assay type: toxicity, organism-based; design: dose 300 mg/kg, route intraperitoneal; conditions: in vivo; in short: as §4
[13] = Octanol-phosphate buffer partition coefficient, log P of the compound at 5 mg, after 24 hrs by UV spectroscopic analysis; assay type: physicochemical
In short: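 5 mg compound added to 10 mL octanol plus 10 mL phosphate buffer in stoppered tube, mechanically shaken 24 h at room temperature, then left in separating funnel 6 h to equilibrate.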

[14] = test system: Mus musculus; experiment: Anticonvulsant activity in ip dosed albino CF-1 mouse assessed as protection against 6 Hz psychomotor seizure after 1 hr by minimal clonic seizure test; assay type: functional; conditions: albino CF-1, ip
In short: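 Quantitative 6 Hz test in male CF-1 mice dosed i.p.; 32 mA for 3 s via corneal electrodes at time of peak effect; ED50 with 95% confidence interval, slope and standard error reported.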

[15] = test system: Mus musculus; experiment: Anticonvulsant activity in ip dosed albino CF-1 mouse assessed as dose required to protect against maximal electroshock-induced seizures after 4 hrs; assay type: functional; in short: as §2
[16] = Neuroprotective activity in hippocampal slices assessed as protection against NMDA-induced cell death after 4 hrs; assay type: functional, tissue-based; conditions: Hippocampus
In short: (§5)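 Organotypic hippocampal slice cultures exposed to NMDA or kainic acid alone or with test compound; propidium iodide in all wells, cell death read as PI fluorescence intensity; qualitative primary screen.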

[17] = Neuroprotective activity in hippocampal slices assessed as protection against kainic acid-induced cell death after 4 hrs; assay type: functional, tissue-based; conditions: Hippocampus; in short: as §5
[18] = test system: Rattus norvegicus; experiment: Anticonvulsant activity in Sprague-Dawley rat assessed as protection against pilocarpine-induced status epilepticus at 600 mg/kg, ip; assay type: functional, organism-based; design: dose 600 mg/kg
In short: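 Male albino Sprague Dawley rats (150–180 g) dosed i.p., then challenged with pilocarpine; qualitative screen scored as protection or no protection, seizure severity graded on the Racine scale; N/F and deaths recorded, time taken post first Stage III seizure.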

Row | Compound | logP at 24 h [13] | Activity [1] | Activity [2] | Activity [3] | Activity [4] | Activity [5] | Activity [6] | Activity [7] | Activity [8] | Activity [9] | Activity [10] | Activity [11] | Activity [12] | also measured
1 | Cc1cc(Oc2ccc(/C=N\NC(=O)c3ccncc3)cc2)ccc1Cl | 4.21 | inactive | inactive | inactive | inactive | Active | inactive | inactive | inactive | inactive | inactive | Non-toxic | Non-toxic | 
2 | O=C(N/N=C\c1ccc(Oc2ccc3c(c2)OCO3)cc1)c1ccncc1 | 3.2 |  |  |  |  |  | inactive | inactive | inactive | inactive | inactive | Non-toxic | Non-toxic | 
3 | O=C(N/N=C\c1ccc(Oc2ccc([N+](=O)[O-])cc2)cc1)c1ccncc1 | 3.23 |  |  |  |  |  | inactive | inactive | inactive | inactive | inactive | Non-toxic | Non-toxic | 
4 | O=C(N/N=C\c1ccc(Oc2ccc3ccccc3c2)cc1)c1ccncc1 | 4.52 |  |  |  |  |  | inactive | inactive | inactive | inactive | inactive | Non-toxic | Non-toxic | 
5 | O=C1Nc2ccccc2/C1=N\NC(=O)c1ccncc1 |  | inactive | inactive | Active |  | Active | inactive | inactive | inactive | inactive | inactive |  |  | Activity ([4]; route intraperitoneal): 50%; Activity [18]: inactive
6 | O=C(N/N=C\c1ccc(Oc2ccccc2)cc1)c1ccncc1 | 3.37 |  |  |  |  |  | inactive | inactive | inactive | inactive | inactive | Non-toxic | Non-toxic | 

Second part, led by results:

Row | logP at 24 h [13] | Compound | Activity [1] | Activity [2] | Activity [3] | Activity [4] | Activity [5] | Activity [6] | Activity [7] | Activity [8] | Activity [9] | Activity [10] | Activity [11] | Activity [12] | also measured
7 | 4.03 | O=C(N/N=C\c1ccc(Oc2ccc(Br)cc2)cc1)c1ccncc1 | inactive | Active | inactive | inactive | inactive | inactive | inactive | inactive | inactive | inactive | Non-toxic | Non-toxic | 
8 | 3.95 | O=C(N/N=C\c1ccc(Oc2ccc(Cl)cc2)cc1)c1ccncc1 |  |  |  |  |  | inactive | inactive | inactive | inactive | inactive | Non-toxic |  | 
9 | 3.65 | Cc1ccc(Oc2ccc(/C=N\NC(=O)c3ccncc3)cc2)cc1 | inactive |  |  | Active | Active | inactive | inactive |  | inactive | inactive | Non-toxic | Non-toxic | ED50 [14]: > 200 mg/kg; Activity ([2]; route intraperitoneal): 50%; Activity ([3]; route intraperitoneal): 75%; Activity [15]: 300 mg/kg; Activity [16]: inactive; Activity [17]: inactive
